Values after ≈ are worked out from the molar mass of the structure shown.
Legend:
Assay type in all cases: functional
[1] = test system: Enterococcus faecium; experiment: Antibacterial activity against Enterococcus faecium 10-6 after 18 to 24 hrs by NCCLS method
Summary of the method: (§1)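 Standard NCCLS (M100-S11) MIC testing against Gram-positive and Gram-negative strains. Plates were incubated at 35 °C for 18–24 h. The MIC was read as the lowest concentration giving complete inhibition of visible bacterial growth.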

[2] = test system: Mycobacterium tuberculosis; experiment: Antimycobacterial activity against Mycobacterium tuberculosis H37Rv ATCC 27294 by microplate alamar blue assay
Summary of the method: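 Microplate Alamar Blue fluorescence assay on strain H37Rv ATCC 27294. MIC was the lowest concentration cutting fluorescence by ≥90% against the mean of replicate bacterium-only controls.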

[3] = test system: Escherichia coli; experiment: Antibacterial activity against extended spectrum beta-lactamases producing Escherichia coli 10-4 after 18 to 24 hrs by NCCLS method; summary of the method: as §1
[4] = test system: Klebsiella pneumoniae; experiment: Antibacterial activity against extended spectrum beta-lactamases producing Klebsiella pneumoniae 10-3 after 18 to 24 hrs by NCCLS method; summary of the method: as §1
[5] = test system: Staphylococcus epidermidis; experiment: Antibacterial activity against methicillin-sensitive Staphylococcus epidermidis 10-11 after 18 to 24 hrs by NCCLS method; summary of the method: as §1
[6] = test system: Staphylococcus aureus; experiment: Antibacterial activity against methicillin-sensitive Staphylococcus aureus 10-13 after 18 to 24 hrs by NCCLS method; summary of the method: as §1
[7] = test system: Klebsiella pneumoniae; experiment: Antibacterial activity against extended spectrum beta-lactamases producing Klebsiella pneumoniae 10-2 after 18 to 24 hrs by NCCLS method; summary of the method: as §1
[8] = test system: Klebsiella pneumoniae; experiment: Antibacterial activity against extended spectrum beta-lactamases producing Klebsiella pneumoniae 10-1 after 18 to 24 hrs by NCCLS method; summary of the method: as §1
[9] = test system: Pseudomonas aeruginosa; experiment: Antibacterial activity against Pseudomonas aeruginosa 10-5 after 18 to 24 hrs by NCCLS method; summary of the method: as §1
[10] = test system: Escherichia coli; experiment: Antibacterial activity against Escherichia coli 10-2 after 18 to 24 hrs by NCCLS method; summary of the method: as §1
[11] = test system: Pseudomonas aeruginosa; experiment: Antibacterial activity against Pseudomonas aeruginosa 10-18 after 18 to 24 hrs by NCCLS method; summary of the method: as §1
[12] = test system: Pseudomonas aeruginosa; experiment: Antibacterial activity against Pseudomonas aeruginosa 10-15 after 18 to 24 hrs by NCCLS method; summary of the method: as §1
[13] = test system: Staphylococcus aureus; experiment: Antibacterial activity against methicillin-sensitive Staphylococcus aureus 10-14 after 18 to 24 hrs by NCCLS method; summary of the method: as §1
[14] = test system: Enterococcus faecalis; experiment: Antibacterial activity against Enterococcus faecalis 10-6 after 18 to 24 hrs by NCCLS method; summary of the method: as §1
[15] = test system: Escherichia coli; experiment: Antibacterial activity against Escherichia coli 10-3 after 18 to 24 hrs by NCCLS method; summary of the method: as §1
[16] = test system: Escherichia coli; experiment: Antibacterial activity against extended spectrum beta-lactamases producing Escherichia coli 10-2 after 18 to 24 hrs by NCCLS method; summary of the method: as §1
[17] = test system: Pseudomonas aeruginosa; experiment: Antibacterial activity against Pseudomonas aeruginosa 10-9 after 18 to 24 hrs by NCCLS method; summary of the method: as §1
[18] = test system: Streptococcus pneumoniae; experiment: Antibacterial activity against Streptococcus pneumoniae 10-6 after 18 to 24 hrs by NCCLS method; summary of the method: as §1
[19] = test system: Staphylococcus epidermidis; experiment: Antibacterial activity against methicillin-resistant Staphylococcus epidermidis 10-13 after 18 to 24 hrs by NCCLS method
Summary of the method: (§2)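 Incubated at 35 °C for 18–24 h under NCCLS (M100-S11) standards. MIC was read as the lowest concentration giving complete inhibition of visible bacterial growth.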

[20] = test system: Escherichia coli; experiment: Antibacterial activity against Escherichia coli 10-1 after 18 to 24 hrs by NCCLS method; summary of the method: as §1
[21] = test system: Streptococcus pneumoniae; experiment: Antibacterial activity against Streptococcus pneumoniae 10-1 after 18 to 24 hrs by NCCLS method; summary of the method: as §1
[22] = test system: Enterococcus faecalis; experiment: Antibacterial activity against Enterococcus faecalis 10-5 after 18 to 24 hrs by NCCLS method; summary of the method: as §1
[23] = test system: Staphylococcus aureus; experiment: Antibacterial activity against methicillin-resistant Staphylococcus aureus 10-15 after 18 to 24 hrs by NCCLS method; summary of the method: as §2
[24] = test system: Enterococcus faecalis; experiment: Antibacterial activity against Enterococcus faecalis 10-7 after 18 to 24 hrs by NCCLS method; summary of the method: as §1
[25] = test system: Klebsiella pneumoniae; experiment: Antibacterial activity against Klebsiella pneumoniae 10-4 after 18 to 24 hrs by NCCLS method; summary of the method: as §1
[26] = test system: Staphylococcus aureus; experiment: Antibacterial activity against methicillin-sensitive Staphylococcus aureus 10-11 after 18 to 24 hrs by NCCLS method; summary of the method: as §1
[27] = test system: Pseudomonas aeruginosa; experiment: Antibacterial activity against Pseudomonas aeruginosa 10-20 after 18 to 24 hrs by NCCLS method; summary of the method: as §1
[28] = test system: Staphylococcus aureus; experiment: Antibacterial activity against Staphylococcus aureus ATCC 2592 after 18 to 24 hrs by NCCLS method; summary of the method: as §1
[29] = test system: Staphylococcus epidermidis; experiment: Antibacterial activity against methicillin-sensitive Staphylococcus epidermidis 10-15 after 18 to 24 hrs by NCCLS method; summary of the method: as §2
[30] = test system: Escherichia coli; experiment: Antibacterial activity against Escherichia coli ATCC 25922 after 18 to 24 hrs by NCCLS method; summary of the method: as §1
[31] = test system: Escherichia coli; experiment: Antibacterial activity against extended spectrum beta-lactamases producing Escherichia coli 10-3 after 18 to 24 hrs by NCCLS method; summary of the method: as §1
[32] = test system: Pseudomonas aeruginosa; experiment: Antibacterial activity against Pseudomonas aeruginosa 10-12 after 18 to 24 hrs by NCCLS method; summary of the method: as §1
[33] = test system: Klebsiella pneumoniae; experiment: Antibacterial activity against Klebsiella pneumoniae 10-2 after 18 to 24 hrs by NCCLS method; summary of the method: as §1
[34] = test system: Staphylococcus aureus; experiment: Antibacterial activity against methicillin-resistant Staphylococcus aureus 10-11 after 18 to 24 hrs by NCCLS method; summary of the method: as §2
[35] = test system: Staphylococcus aureus; experiment: Antibacterial activity against methicillin-resistant Staphylococcus aureus 10-13 after 18 to 24 hrs by NCCLS method; summary of the method: as §2
[36] = test system: Staphylococcus epidermidis; experiment: Antibacterial activity against methicillin-resistant Staphylococcus epidermidis 10-10 after 18 to 24 hrs by NCCLS method; summary of the method: as §2
[37] = test system: Enterococcus faecium; experiment: Antibacterial activity against Enterococcus faecium 10-9 after 18 to 24 hrs by NCCLS method; summary of the method: as §1
[38] = test system: Klebsiella pneumoniae; experiment: Antibacterial activity against Klebsiella pneumoniae 10-3 after 18 to 24 hrs by NCCLS method; summary of the method: as §1

SMILES | MIC [1] | MIC [2] | MIC [3] | MIC [4] | MIC [5] | MIC [6] | MIC [7] | MIC [8] | MIC [9] | MIC [10] | MIC [11] | MIC [12] | MIC [13] | MIC [14] | MIC [15] | MIC [16] | MIC [17] | MIC [18] | MIC [19] | MIC [20] | other results
O=C(O)c1cn(C2CC2)c2cc(N3CCN(Cc4ccc5c(c4)OCO5)CC3)c(F)cc2c1=O | 8 µg/mL (≈ 17.2 µM) | 2 µg/mL (≈ 4.3 µM) | 16 µg/mL (≈ 34.4 µM) | > 128 µg/mL | 2 µg/mL (≈ 4.3 µM) | 1 µg/mL (≈ 2.15 µM) | > 128 µg/mL | > 128 µg/mL | 16 µg/mL (≈ 34.4 µM) | 16 µg/mL (≈ 34.4 µM) | 8 µg/mL (≈ 17.2 µM) | 16 µg/mL (≈ 34.4 µM) | 1 µg/mL (≈ 2.15 µM) | 32 µg/mL (≈ 68.7 µM) | 16 µg/mL (≈ 34.4 µM) | > 128 µg/mL | 16 µg/mL (≈ 34.4 µM) | 16 µg/mL (≈ 34.4 µM) | 16 µg/mL (≈ 34.4 µM) | > 128 µg/mL | MIC [21]: 8 µg/mL (≈ 17.2 µM); MIC [22]: 16 µg/mL (≈ 34.4 µM); MIC [23]: 16 µg/mL (≈ 34.4 µM); MIC [24]: 16 µg/mL (≈ 34.4 µM); MIC [25]: > 128 µg/mL; MIC [26]: 0.5 µg/mL (≈ 1.07 µM); MIC [27]: 16 µg/mL (≈ 34.4 µM); MIC [28]: 0.25 µg/mL (≈ 0.537 µM); MIC [29]: 16 µg/mL (≈ 34.4 µM); MIC [30]: 0.25 µg/mL (≈ 0.537 µM); MIC [31]: > 128 µg/mL; MIC [32]: 32 µg/mL (≈ 68.7 µM); MIC [33]: 64 µg/mL (≈ 137 µM); MIC [34]: 32 µg/mL (≈ 68.7 µM); MIC [35]: 64 µg/mL (≈ 137 µM); MIC [36]: 16 µg/mL (≈ 34.4 µM); MIC [37]: 8 µg/mL (≈ 17.2 µM); MIC [38]: 8 µg/mL (≈ 17.2 µM)
O=C(O)c1cn(C2CC2)c2cc(N3CCN(Cc4cc5c(cc4[N+](=O)[O-])OCO5)CC3)c(F)cc2c1=O | 2 µg/mL (≈ 3.92 µM) | 2 µg/mL (≈ 3.92 µM) | 8 µg/mL (≈ 15.7 µM) | > 128 µg/mL | 1 µg/mL (≈ 1.96 µM) | 1 µg/mL (≈ 1.96 µM) | > 128 µg/mL | > 128 µg/mL | 1 µg/mL (≈ 1.96 µM) | 1 µg/mL (≈ 1.96 µM) | 2 µg/mL (≈ 3.92 µM) | 0.5 µg/mL (≈ 0.979 µM) | 1 µg/mL (≈ 1.96 µM) | 64 µg/mL (≈ 125 µM) | 8 µg/mL (≈ 15.7 µM) | > 128 µg/mL | 1 µg/mL (≈ 1.96 µM) | 16 µg/mL (≈ 31.3 µM) | 32 µg/mL (≈ 62.7 µM) | 32 µg/mL (≈ 62.7 µM) | MIC [21]: 2 µg/mL (≈ 3.92 µM); MIC [22]: 32 µg/mL (≈ 62.7 µM); MIC [23]: 32 µg/mL (≈ 62.7 µM); MIC [24]: 32 µg/mL (≈ 62.7 µM); MIC [25]: > 128 µg/mL; MIC [26]: 0.5 µg/mL (≈ 0.979 µM); MIC [27]: 4 µg/mL (≈ 7.84 µM); MIC [28]: 0.5 µg/mL (≈ 0.979 µM); MIC [29]: 16 µg/mL (≈ 31.3 µM); MIC [30]: 0.125 µg/mL (≈ 0.245 µM); MIC [31]: > 128 µg/mL; MIC [32]: 1 µg/mL (≈ 1.96 µM); MIC [33]: 64 µg/mL (≈ 125 µM); MIC [34]: 32 µg/mL (≈ 62.7 µM); MIC [35]: 32 µg/mL (≈ 62.7 µM); MIC [36]: 16 µg/mL (≈ 31.3 µM); MIC [37]: 16 µg/mL (≈ 31.3 µM); MIC [38]: 2 µg/mL (≈ 3.92 µM)

— ChEMBL document CHEMBL2157880, “Synthesis, antimycobacterial and antibacterial activity of ciprofloxacin derivatives containing a N-substituted benzyl moiety” (2012)
